Bioassay records: PubChem BioAssay, Johns Hopkins Ion Channel Center
KCNK9 inh: human KCNK9 channel inhibition | Q9NPC2 | AID 488922 | 310,000 compounds, 1.2% hits | B-score at 10 µM | HEK293 KCNK9, FluxOR thallium flux fluorescence; stronger effect = lower value;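 active = ratio B-score over 3 SD below the library mean, with starting fluorescence within 5 SD of its mean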;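 also: negative B-score means less thallium flux so channel inhibition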
Target sequence (Q9NPC2 whole entry, looked up): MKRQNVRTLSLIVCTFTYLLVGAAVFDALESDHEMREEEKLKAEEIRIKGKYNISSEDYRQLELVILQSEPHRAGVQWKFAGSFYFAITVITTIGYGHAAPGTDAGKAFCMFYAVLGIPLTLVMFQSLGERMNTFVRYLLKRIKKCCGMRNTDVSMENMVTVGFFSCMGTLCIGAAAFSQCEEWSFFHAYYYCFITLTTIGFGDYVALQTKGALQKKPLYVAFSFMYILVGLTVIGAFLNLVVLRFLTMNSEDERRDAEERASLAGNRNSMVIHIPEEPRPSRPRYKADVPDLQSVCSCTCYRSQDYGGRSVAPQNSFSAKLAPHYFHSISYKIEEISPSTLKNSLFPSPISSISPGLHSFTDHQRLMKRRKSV
KCNK3 inh: human KCNK3 channel inhibition, primary screen; 340,000 compounds, 0.84% hits; B-score at 10 µM; O14649; CHO-KCNK3 thallium flux, FluxOR fluorescence; stronger effect = lower value;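 active = B-score under library mean minus 4 SD, starting fluorescence ratio at most library mean plus 5 SD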;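 also: more negative B-score means stronger inhibition of thallium flux through KCNK3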
KCNQ1 block: blocks the human KCNQ1 potassium channel; P51787; CHO-K1 KCNQ1, FluxOR thallium flux fluorescence; stronger effect = higher value; B-score at 10 µM; 310,000 compounds, 1.3% hits;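 active = compounds whose thallium flux B-score, printed positive for inhibition, exceeds three library SD while starting fluorescence stays within three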;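 also: channel opened by potassium depolarization with thallium stimulus after 20 min compound exposure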
KCNQ1 act: potentiators or activators of human KCNQ1 potassium channel | B-score at 10 µM | AID 2648 | CHO-K1 KCNQ1, thallium flux FluxOR fluorescence; stronger effect = higher value | 310,000 compounds, 0.35% hits | P51787;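 active = fluorescence ratio B-score, a plate-corrected score, at least three library SD, with initial intensity B-score within 5 SD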
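System: Stable KCNQ1 CHO-K1 line | Incubation: 90 min dye loading and 20 min compound exposure, both at room temperature | Measure: Ratio B score | Medium: Assay buffer for compound exposure, DMSO matched across wells | Compound dosing: Single-concentration screen | Probe or stimulus: K+/Tl+ depolarizing stimulus | Measured by: Kinetic FluxOR fluorescence, 10 s baseline plus 110 s post-stimulus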
Kir21 inh: blocks the mouse Kir2.1 inward-rectifier potassium channel. P35561. HEK293-Kir2.1, FluxOR thallium flux fluorescence; stronger effect = lower value. B-score at 10 µM. 310,000 compounds, 0.85% hits;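 active = fluorescence ratio B-score at or below minus 3 SD of library scores, with starting-brightness B-score within 2 SD, cut at about -4.2 in these data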;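 also: channel flux triggered by added potassium and thallium sulfate stimulus; B-score of peak minus minimum fluorescence over baseline after thallium stimulus; more negative B-score means stronger Kir2.1 block with less thallium influx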
hERG protect: hERG (human) protection from proarrhythmic block. Q12809. CHO-hERG, FluxOR thallium flux, dofetilide IC70 present. activation (rescue from dofetilide block), less the hit threshold, % at 10 µM. 310,000 compounds, 0.51% hits. AID 1511;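 active = activation above the mean of controls blocked by dofetilide plus 5 SD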;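 also: thallium influx through hERG after potassium depolarization seen as dye fluorescence rise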
KCNK3 inh conf: confirmation of human KCNK3 two-pore domain potassium channel inhibitors; shares compounds with KCNK3 inh; CHO-KCNK3 thallium flux, FluxOR fluorescence; 0% buffer, 100% carvedilol maximal block; ratio percent of control, % at 10 µM; 2,400 compounds, 99% hits; AID 651638;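 active = ratio percent of control, averaged over triplicates, above buffer control mean plus 5 SD, cut at about 64% in these data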;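 also: ratio is the fluorescence rise from min to max over baseline after thallium stimulus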
KCNK3 noninduced: activity in cells without induced KCNK3 expression; shares compounds with KCNK3 inh; thallium flux ratio (lower = more inhibition) at 10 µM; AID 651747; 2,400 compounds, 40% hits; non-induced KCNK3 parental cells, FluxOR thallium flux; stronger effect = lower value;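 active = thallium flux ratio, averaged over three wells, more than 5 SD below the buffer control mean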;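 also: host cells are CHO cells without KCNK3 induction; ratio is peak minus trough fluorescence over baseline then normalized to buffer controls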
Numbers without * were called inactive; i = inactive; . = no result given. A selection: hits, their analogues and other compounds. The true share with any hit is near 3.8%.

SMILES	KCNK9 inh	KCNK3 inh	KCNQ1 block	KCNQ1 act	Kir21 inh	hERG protect	KCNK3 inh conf	KCNK3 noninduced
CC(C)Cc1nc(N2CCCCC2)c(C#N)c2c1CCC2	i	-9.6*	i	i	0	-10	98*	i
O=C(CSC1=N/C(=C/c2ccco2)C(=O)N1c1ccc(OC(F)F)cc1)NC1CCS(=O)(=O)C1 (centres undefined)	i	-8.9*	i	i	-0.2	-10	83*	i
CC(C)(C)c1cc(CCC(=O)NN)cc(C(C)(C)C)c1O	i	i	i	i	-0.05	-6	.	.
CCCCc1nc(N2CCOCC2)c(C#N)c2c1CCCC2	i	-11*	i	i	0.07	-11	108*	i
O=C(CC(=O)c1ccccc1)Nc1cc(C(F)(F)F)ccc1Cl	i	i	i	i	0.38	-6	.	.
CCC(=NCc1ccco1)c1c(C(F)(F)F)[nH]n(-c2nc3ccccc3s2)c1=O	i	-9*	i	i	2	-16	114*	i
CCOc1ccccc1CN1C(=O)C2(OCCO2)c2ccccc21	i	-9.7*	i	i	-0.59	-2	108*	i
N#CCc1nn(Cc2ccc(F)cc2)c(=O)c2ccccc12	i	-9*	i	i	1.2	-4	94*	i
COc1ccccc1NC(=O)c1ccccc1Oc1ccccc1	i	-8.8*	i	i	0.03	-8	122*	0.12*
CCc1ccc(NC(=O)CN(c2ccccc2)S(=O)(=O)N(C)C)cc1	i	-10*	i	i	1.6	-4	103*	i
CNc1c(NS(=O)(=O)c2ccc(Cl)cc2)c(=O)oc2ccccc12	i	i	i	i	0.16	-11	.	.
CCCC(=O)Nc1cccc(S(=O)(=O)N(C)c2ccccc2)c1	i	i	i	i	0.39	-9	.	.
CCC(C)c1ccc(NC(=O)NCc2cccnc2)cc1 (centres undefined)	i	i	i	i	1.3	-9	.	.
CCCN=C1CC(C)(C)CC(=O)/C1=C(/O)CCCN1C(=O)c2ccccc2C1=O	i	i	i	i	0.04	-21	.	.
O=C(NC1CCN(C(=O)N2c3ccccc3Sc3ccccc32)CC1)c1ccccc1F	i	-11*	i	i	-0.11	-8	89*	i
Cc1oc(-c2cccc3ccccc23)nc1CN1CCN(c2ncnc3ccccc23)CC1	i	-9.7*	i	i	1.3	-16	112*	i
CCc1noc(C)c1C(=O)Nc1nnc(CC(C)C)s1	i	i	i	i	0.33	-18	.	.
COCCC(=O)N1CCCC(C(=O)c2ccccc2SC)C1 (centres undefined)	i	i	i	i	1.8	4	.	.
CCOC(=O)Cc1nn(Cc2ccc(Cl)cc2)c(=O)c2ccccc12	i	i	i	i	0.81	-4	.	.
Cc1sc2nc(SCC(=O)c3cccs3)n(Cc3ccco3)c(=O)c2c1C	i	-9.4*	i	i	0.37	-6	106*	i
O=C(c1cccc2ccccc12)C1CCCN(C(=O)c2ccc(N3CCOCC3)cc2)C1 (centres undefined)	i	-9.3*	i	i	-0.89	-14	99*	i
O=C(CCN1c2ccccc2Sc2ccccc21)OCc1nnc(-c2ccccc2)o1	i	-9.5*	i	i	-1.4	-6	73*	i
NC(=NCCc1ccccc1)NS(=O)(=O)c1cccs1	i	i	i	i	0.6	-8	.	.
COC1(OC)C(/C=C/c2ccc(C)cc2)C(C#N)(C#N)C1(OC)OC (centres undefined)	i	-10*	i	i	0.06	-15	133*	0.14*
Cc1ccc(S(=O)(=O)c2ccc([N+](=O)[O-])cn2)cc1	i	i	i	i	-2.8	-22	.	.
